From PubChem BioAssay
Only some compounds are listed: those with a hit (about 1.3% of all), similar ones and a draw of the others.
NTR1 agonist: activates human neurotensin receptor 1; P30989; NTR1-U2OS beta-arrestin-GFP spot imaging, agonist mode; activation, % at 20 µM; actives 0.17% (n = 330,000);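 active means activation at or above 40% of the spot to cytoplasm intensity ratio, with at least 20 cells analyzed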
PLC-beta3 inh: blocks human PLC-beta3 enzyme activity; actives 0.18% (n = 370,000); AID 720704; Purified PLC-beta3, fluorogenic substrate, fluorescence; Q01970; inhibition, % at 12.2 µM
Arr AP2 block: inhibitors of human beta-arrestin and AP2 interaction. FITC-arrestin peptide / GST-AP2 beads, flow cytometry; AP2 beta2 appendage carries R879A mutation. inhibition, % at 10 µM. actives 0.31% (n = 340,000);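 active means inhibition above a set limit, near 3 SD of compounds lacking own fluorescence, cut at about 54% in these data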
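Material – GST-tagged AP2 beta2-adaptin appendage (R879A) on 4 µm glutathione beads · Probe or stimulus – fluorescein-tagged arrestin peptide at 50 nM final · Timing – 12 min plus 1 h, RT · Detection – bead flow cytometry, FITC channel · Read-out basis – inhibition as reduced fluorescein signal on beads, percent · Medium – PBS plus Tween 20 (0.05%) and BSA (0.1%)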
PLC-gamma1 inh: inhibitors of human phospholipase C gamma1. purified PLC-gamma1, fluorogenic substrate, fluorescence. actives 0.84% (n = 370,000). inhibition, % at 12.2 µM. P19174; in the data active means inhibition above about 9.5%
Target sequence (P19174 whole entry, looked up): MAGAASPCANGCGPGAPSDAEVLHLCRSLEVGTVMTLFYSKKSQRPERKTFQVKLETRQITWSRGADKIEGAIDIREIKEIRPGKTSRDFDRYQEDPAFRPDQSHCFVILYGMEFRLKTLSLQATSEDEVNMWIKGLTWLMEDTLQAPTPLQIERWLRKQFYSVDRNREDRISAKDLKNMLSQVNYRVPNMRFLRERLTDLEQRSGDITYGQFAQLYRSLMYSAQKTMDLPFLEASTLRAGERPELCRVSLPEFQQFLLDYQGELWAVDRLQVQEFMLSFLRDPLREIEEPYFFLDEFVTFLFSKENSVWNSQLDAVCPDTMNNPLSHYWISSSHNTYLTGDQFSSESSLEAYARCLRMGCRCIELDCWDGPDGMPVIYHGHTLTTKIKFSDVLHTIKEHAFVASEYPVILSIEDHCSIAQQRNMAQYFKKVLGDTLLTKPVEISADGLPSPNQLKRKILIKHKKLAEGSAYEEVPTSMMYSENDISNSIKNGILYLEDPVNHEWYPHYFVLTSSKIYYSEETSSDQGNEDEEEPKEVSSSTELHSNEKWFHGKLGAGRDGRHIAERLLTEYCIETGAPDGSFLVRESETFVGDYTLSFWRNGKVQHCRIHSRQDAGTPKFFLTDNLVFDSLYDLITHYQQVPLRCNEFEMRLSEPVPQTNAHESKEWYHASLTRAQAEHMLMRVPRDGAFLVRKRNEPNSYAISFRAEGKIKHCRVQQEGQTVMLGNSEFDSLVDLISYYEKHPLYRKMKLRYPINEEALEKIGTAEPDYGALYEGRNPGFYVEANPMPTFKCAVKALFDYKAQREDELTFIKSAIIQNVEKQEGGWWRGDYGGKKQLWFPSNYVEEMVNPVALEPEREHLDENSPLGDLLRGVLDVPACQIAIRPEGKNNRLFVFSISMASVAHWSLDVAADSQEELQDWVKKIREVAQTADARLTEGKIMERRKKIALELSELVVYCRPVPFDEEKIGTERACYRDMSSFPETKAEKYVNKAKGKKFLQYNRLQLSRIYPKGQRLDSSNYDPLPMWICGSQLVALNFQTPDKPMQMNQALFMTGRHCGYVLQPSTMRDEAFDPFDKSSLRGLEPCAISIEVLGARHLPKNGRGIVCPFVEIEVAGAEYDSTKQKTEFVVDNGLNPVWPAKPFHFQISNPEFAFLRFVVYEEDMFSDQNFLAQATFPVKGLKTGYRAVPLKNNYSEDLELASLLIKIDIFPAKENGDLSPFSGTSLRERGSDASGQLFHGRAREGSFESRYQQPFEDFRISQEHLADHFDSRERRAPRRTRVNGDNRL
PLCg1 ctr: counter-screen for PLC-beta3 inhibitors: inhibitors of human PLC-gamma1. purified PLC-gamma1, fluorogenic substrate, fluorescence. AID 743258. inhibition, % at 12.3 µM. actives 3.1% (n = 3,300). shares compounds with PLC-gamma1 inh; in the data active means inhibition above about 9.5%
PLCbeta3 conf: human PLC-beta3 inhibition, confirmation | shares compounds with PLC-gamma1 inh | purified PLC-beta3, fluorogenic substrate fluorescence | inhibition, % at 12.3 µM | actives 1% (n = 3,300) | AID 743261
Of the large screens only hits and unclear results are named; the others gave an inactive call (follow-up assays come after a bar, where shown). Unless noted, no stated cut-off is given here; in the data, active means inhibition above about 11%; inactive means the rest.

Cc1ccccc1CN1CCCCC(NC(=O)c2ccccc2)C1=O (stereo not drawn)	none (no result: NTR1 agonist, Arr AP2 block)
CC(C)C[C@@H]1COc2cc(N3CCSCC3)ccc2S(=O)(=O)N1C	none (no result: NTR1 agonist, Arr AP2 block)
COc1cccc(S(=O)(=O)Nc2ccc3c(c2)OCCO3)c1	PLC-gamma1 inh 9.6 | PLCg1 ctr inactive | PLCbeta3 conf inactive
COc1ccccc1C(=O)CSc1n[nH]c(N)n1	PLC-beta3 inh 10.8 | PLCg1 ctr inactive | PLCbeta3 conf inactive
C(=N\n1cnnc1)/c1ccc(N2CCOCC2)cc1	none
OCC[C@H]1C[C@@H](O)[C@H](O)[C@]2(CCc3ccccc3O2)O1	PLC-beta3 inh 11 | PLCg1 ctr inactive | PLCbeta3 conf inactive
O=C(COC(=O)c1ccc2c(c1)OCO2)NCc1ccc2c(c1)OCO2	none
O=S1(=O)c2c(cccc2N2CCC[C@@H]2CO)OCCCN1C1CC1	none (no result: NTR1 agonist, Arr AP2 block)
O=C(CSc1cc(Cl)ccc1Cl)N/N=C/c1ccc[nH]1	none (no result: NTR1 agonist, Arr AP2 block)
NC(=O)CSc1nc2c(sc(=S)n2-c2ccccc2)c(=O)[nH]1	PLC-gamma1 inh 10 | PLCg1 ctr inactive | PLCbeta3 conf inactive
COc1ccccc1-n1cnc(N)c1C(=O)c1ccccc1	PLC-gamma1 inh 12 | PLCg1 ctr inactive | PLCbeta3 conf inactive
COC(=O)[C@]12C[C@H](CC(=O)NCc3ccc(C)o3)C(=O)N(Cc3ccccc3)C1=C[C@H](C1CCCC1)O[C@@H]2C	PLC-beta3 inh 12 (no result: NTR1 agonist, Arr AP2 block) | PLCg1 ctr inactive | PLCbeta3 conf inactive
Cc1cccc(Nc2nc(NCc3ccco3)nc(N)c2[N+](=O)[O-])c1	none
CCOC(=O)c1c(C)n(-c2ccc(C)cc2)c2c(CC(C)=O)c(Br)c(OC)c(O)c12	PLC-gamma1 inh 10 | PLCg1 ctr inactive | PLCbeta3 conf inactive
O=C(CNC(=O)C1CCCCC1)Nc1cc(Cl)ccc1Cl	PLC-gamma1 inh 11.4 | PLCg1 ctr inactive | PLCbeta3 conf inactive
O=C(Cc1cccc2ccccc12)NN1C(=O)CSC1=S	none
CC1=C(c2ccccc2)[N+](=O)C2(CCCCC2)N1[O-]	none
Cc1cccc(C)c1NC(=O)C(CCc1ccccc1)N1CCN(CCN(C)C)CC1 (stereo not drawn)	none (no result: NTR1 agonist, Arr AP2 block)
Cc1cc(C)nc(N(C#N)Cc2ccc(Cl)cc2)n1	none
Cc1ccc(NC(=S)NCc2ccccc2)cc1S(=O)(=O)N1CCCCC1	PLC-gamma1 inh 14 | PLCg1 ctr inactive | PLCbeta3 conf inactive
Cc1cccc(Oc2ccc(C(=O)NC3CCSC3=O)cn2)c1C (stereo not drawn)	PLC-beta3 inh 15 | PLCg1 ctr inactive | PLCbeta3 conf inactive
CCn1c(SCC(=O)Nc2ccc(C(C)=O)cc2)nc2nc3c(cc2c1=O)CCCC3	PLC-gamma1 inh 9.7 | PLCg1 ctr inactive | PLCbeta3 conf inactive
O=C(CSc1nc2ccccc2[nH]1)NCCc1ccc(Cl)cc1	PLC-gamma1 inh 11 | PLCg1 ctr inactive | PLCbeta3 conf inactive
CC(C)(C)NC(=O)CSc1nc(N)c(NC(=O)c2ccccc2F)c(=O)[nH]1	PLC-beta3 inh 12 | PLCg1 ctr inactive | PLCbeta3 conf inactive
Cc1cnn(Cc2ccccc2)c1N	PLC-gamma1 inh 10 | PLCg1 ctr inactive | PLCbeta3 conf inactive
C=CCNC1CCC12CCC(c1ccccc1)CC2 (stereo not drawn)	none (no result: NTR1 agonist, Arr AP2 block)
CCC(Oc1ccccc1)C(=O)Nc1cc(C)on1 (stereo not drawn)	none
